Molecular target: T1, Lanosterol synthase (Rattus norvegicus, UniProt P48450)
T1 sequence (P48450 whole entry): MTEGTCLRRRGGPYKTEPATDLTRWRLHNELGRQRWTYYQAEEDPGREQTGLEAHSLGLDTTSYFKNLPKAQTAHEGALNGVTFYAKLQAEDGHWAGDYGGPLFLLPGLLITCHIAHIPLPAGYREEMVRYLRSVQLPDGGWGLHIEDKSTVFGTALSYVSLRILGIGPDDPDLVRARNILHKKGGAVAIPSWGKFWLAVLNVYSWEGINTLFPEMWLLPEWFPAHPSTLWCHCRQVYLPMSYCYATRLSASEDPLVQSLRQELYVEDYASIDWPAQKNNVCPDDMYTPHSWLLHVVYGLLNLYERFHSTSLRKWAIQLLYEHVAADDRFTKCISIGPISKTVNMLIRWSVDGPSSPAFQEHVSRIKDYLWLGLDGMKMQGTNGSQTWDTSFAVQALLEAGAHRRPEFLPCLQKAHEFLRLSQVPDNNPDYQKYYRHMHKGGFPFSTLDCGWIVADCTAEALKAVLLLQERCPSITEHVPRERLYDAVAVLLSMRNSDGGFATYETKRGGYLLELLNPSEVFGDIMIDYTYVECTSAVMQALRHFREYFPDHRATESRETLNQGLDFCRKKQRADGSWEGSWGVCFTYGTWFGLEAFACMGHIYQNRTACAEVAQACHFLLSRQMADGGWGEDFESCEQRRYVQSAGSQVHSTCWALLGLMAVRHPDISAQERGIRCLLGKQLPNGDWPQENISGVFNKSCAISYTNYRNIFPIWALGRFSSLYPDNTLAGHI
Test: Inhibition of compound was measured on rat microsomal Oxidosqualene-lanosterol cyclase
Outline: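 Rat liver microsomes diluted in 50 mM phosphate buffer pH 7.4 with tween; compounds from DMSO stocks (10^-4 M, serial tenfold dilutions) preincubated with microsomes 10 min at 37 °C, then cold plus radiolabelled oxidosqualene added, 1 h incubation. Stopped with ethanolic KOH, heated 80 °C 2 h, hexane-extracted; inhibition from radiolabelled product.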

Compound	IC50 [nM]
OC1(c2ccc(-c3ccccc3)cc2)CN2CCC1CC2 (centres undefined)	> 100
C=CCc1cc(CCC(=O)OCC)ccc1C#CC1(O)CN2CCC1CC2 (centres undefined)	> 100

Molecular target: T2, Lanosterol synthase (Rattus norvegicus) (UniProt P48450)
T2 sequence (whole entry): T1 sequence (P48450 whole entry)
Test: The in vivo assay of compound for inhibition of cholesterol biosynthesis was measured on Oxidosqualene-lanosterol cyclase of rat at 5 mg/kg
Type: functional, organism-based
Design: dose 5 mg/kg
Outline: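 Female rats (130 ± 20 g) on reverse lighting dosed orally in DMSO/HPMC; tritiated mevalonate (2.5 μCi) given 1 h later, rats killed after another 1 h. Liver extracts run on HPLC with radiodetection; peaks assigned against standard sterol intermediates' retention times; cholesterol synthesis inhibition from peak area, plus intermediate selectivity profile.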

Compound	inhibition [%]
O=C(c1ccc(Cl)cc1)c1ccc(OC2CN3CCC2CC3)cc1 (centres undefined)	92
O=C(/C=C1\CN2CCC1CC2)c1ccc(C(=O)c2ccc(Br)cc2)cc1	84

Molecular target: T3, Squalene synthase (Rattus norvegicus, UniProt Q02769)
T3 sequence (Q02769 whole entry): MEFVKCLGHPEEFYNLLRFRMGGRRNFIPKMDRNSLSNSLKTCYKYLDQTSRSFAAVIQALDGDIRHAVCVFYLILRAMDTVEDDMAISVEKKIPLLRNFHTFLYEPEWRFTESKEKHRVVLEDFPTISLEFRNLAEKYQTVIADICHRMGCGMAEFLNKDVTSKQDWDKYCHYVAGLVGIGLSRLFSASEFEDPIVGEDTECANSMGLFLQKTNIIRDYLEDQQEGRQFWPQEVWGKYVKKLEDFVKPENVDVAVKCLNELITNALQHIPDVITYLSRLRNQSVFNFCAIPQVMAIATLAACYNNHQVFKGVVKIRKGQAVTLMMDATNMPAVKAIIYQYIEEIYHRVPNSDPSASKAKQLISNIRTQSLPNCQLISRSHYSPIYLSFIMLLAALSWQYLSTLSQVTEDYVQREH
Test: Compound was measured for the inhibition of rat microsomal squalene synthase enzyme

Compound	IC50 [nM]
C=CCc1cc(CCC(=O)OCC)ccc1C#CC1(O)CN2CCC1CC2 (centres undefined)	6

Molecular target: T2, Lanosterol synthase (Rattus norvegicus)
Test: The in vivo assay of compound for inhibition of cholesterol biosynthesis was measured on Oxidosqualene-lanosterol cyclase of rat at 5 mg/kg

Compound	inhibition [%]
OC1(C#Cc2ccc(Oc3ccc(Br)cc3)cc2)CN2CCC1CC2 (centres undefined)	55
Brc1ccc(SC2CN3CCC2CC3)cc1 (centres undefined)	47
[O-][S+](c1ccc(Br)cc1)c1ccc(C#CC2(O)CN3CCC2CC3)cc1 (centres undefined)	83
O=C(c1ccc(Br)cc1)c1ccc(C#CC2(O)CN3CCC2CC3)cc1 (centres undefined)	59
Brc1cccc(SC2CN3CCC2CC3)c1 (centres undefined)	< 5
Brc1ccccc1SC1CN2CCC1CC2 (centres undefined)	< 5
O=C(c1ccc(C(F)(F)F)cc1)N1CCC(=Cc2ccc(C3=NCCO3)cc2)CC1	98
O=S(=O)(c1ccc(Br)cc1)c1ccc(C#CC2(O)CN3CCC2CC3)cc1 (centres undefined)	94
OC1(C#Cc2ccc(Sc3ccc(Br)cc3)cc2)CN2CCC1CC2 (centres undefined)	79

Source: ChEMBL document CHEMBL1132628, “Quinuclidine inhibitors of 2,3-oxidosqualene cyclase-lanosterol synthase: optimization from lipid profiles” (J Med Chem, 1999)
